Measurements taken from ChEMBL document CHEMBL3352685, “Small-molecule inhibitors of 25-hydroxyvitamin D-24-hydroxylase (CYP24A1): synthesis and biological evaluation” (J Med Chem, 2014).

Assays:
[1] = target: T1, 1,25-dihydroxyvitamin D(3) 24-hydroxylase, mitochondrial (Homo sapiens, UniProt Q07973); experiment: Inhibition of human MBP-tagged CYP24A1 expressed in Escherichia coli using 1,25(OH)2D3 substrate in presence of bovine adrenodoxin, adrenodoxin reductase and NADPH incubated at 37 degC for 25 mins by HPLC method
T1 sequence (Q07973 whole entry): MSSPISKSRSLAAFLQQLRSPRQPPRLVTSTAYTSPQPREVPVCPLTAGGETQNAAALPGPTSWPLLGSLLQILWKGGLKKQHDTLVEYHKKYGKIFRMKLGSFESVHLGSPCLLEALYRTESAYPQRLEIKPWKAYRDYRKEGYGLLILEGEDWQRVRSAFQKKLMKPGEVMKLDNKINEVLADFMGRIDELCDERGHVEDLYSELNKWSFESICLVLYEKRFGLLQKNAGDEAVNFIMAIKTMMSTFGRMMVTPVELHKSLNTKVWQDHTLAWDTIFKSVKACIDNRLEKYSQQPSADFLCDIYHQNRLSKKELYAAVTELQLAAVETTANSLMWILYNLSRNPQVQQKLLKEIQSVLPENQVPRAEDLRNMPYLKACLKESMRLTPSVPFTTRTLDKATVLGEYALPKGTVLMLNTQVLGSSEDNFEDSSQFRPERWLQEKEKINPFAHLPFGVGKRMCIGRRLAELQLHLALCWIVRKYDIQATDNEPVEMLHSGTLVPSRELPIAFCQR

[2] = Cytotoxicity against human primary CLL cells; format: functional; conditions: read-out: LD50 (the source's name)
How it was run: (§1)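 Primary CLL cells or normal B-cells from peripheral blood, purified by negative selection (CD3 Dynabeads; >90% purity by flow cytometry). Cultured at 1x10⁶/ml in RPMI with 10% FCS, penicillin/streptomycin and 5 ng/ml IL-4, 37 °C, 5% CO2. Exposed to inhibitor (0–1x10⁻⁷ M) up to 48 h. Annexin V-FITC/PI flow cytometry; LD50 from sigmoidal dose-response; triplicate.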

[3] = target: T1, 1,25-dihydroxyvitamin D(3) 24-hydroxylase, mitochondrial; experiment: Inhibition of CYP24A1 in human primary CLL cells assessed as increase in VDR-regulated GADD45alpha mRNA expression at 0.05 to 0.10 uM in presence of 100 nM 1,25(OH)2D3 incubated for 24 hrs by quantitative RT-PCR method; format: cell-based
How it was run: (§2)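 Primary CLL lymphocytes, purified by negative selection with CD3 beads (>90% purity), cultured in RPMI with 10% FCS, penicillin/streptomycin and 5 ng/ml IL-4 at 37°C, 5% CO2. Inhibitor 0, 0.01, 0.05 or 0.1 µM for 24 h with or without calcitriol (10 or 100 nM). Total RNA reverse transcribed, SYBR Green real-time PCR, 35 cycles. Target mRNA expressed as ratio to RPS14 from crossing points. Duplicates.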

[4] = target: T1, 1,25-dihydroxyvitamin D(3) 24-hydroxylase, mitochondrial; experiment: Inhibition of CYP24A1 in human primary CLL cells assessed as increase in VDR-regulated CDKN1A mRNA expression at 0.05 to 0.10 uM in presence of 100 nM 1,25(OH)2D3 incubated for 24 hrs by quantitative RT-PCR method; format: cell-based; how it was run: as §2
[5] = Induction of apoptosis in human primary CLL cells after 48 hrs by Annexin V/propidium iodide staining based flow cytometry; format: functional; how it was run: as §1
[6] = Induction of apoptosis in normal human B cells after 48 hrs by Annexin V/propidium iodide staining based flow cytometry; format: cell-based, B cell; conditions: read-out: LD50; how it was run: as §1
[7] = target: T1, 1,25-dihydroxyvitamin D(3) 24-hydroxylase, mitochondrial; experiment: Inhibition of CYP24A1 in human primary CLL cells assessed as increase in VDR-regulated CDKN1A mRNA expression in presence of 100 nM calcitriol incubated for 24 hrs by quantitative RT-PCR method; format: cell-based; how it was run: as §2

COc1cc(/C=C/c2ccc(CCC(=O)C(C)(C)C)cc2)cc(OC)c1
IC50 [1]: 2100 nM
Ki [1]: 150 nM

C=C1CC[C@H](O)C/C1=C/C=C1\CCC[C@]2(C)[C@@H]([C@H](C)CCCOS(=O)(=O)c3ccc(C)cc3)CC[C@@H]12
Ki [1]: 39 nM

C=C1/C(=C\C=C2/CCC[C@]3(C)C([C@H](C)C/C=C/S(=O)(=O)C(C)(C)C)=CC[C@@H]23)C[C@@H](O)C[C@@H]1O [LUNACALCIPOL]
IC50 [1]: 27 nM

COc1cc(/C=C/c2ccc(C(=O)NCC(c3ccccc3)n3ccnc3)cc2)cc(OC)c1OC (configuration not stated)
IC50 [1]: 140 nM
Ki [1]: 9.7 nM
CC50 [2]: 3500 nM
inhibition (INH) [3]: Active
inhibition (INH) [4]: Active

O=C(NCC(c1ccccc1)n1ccnc1)c1ccc(S(=O)(=O)Nc2ccccc2)cc1 (configuration not stated)
IC50 [1]: 1300 nM
Ki [1]: 91 nM

C=C1[C@H](O)CC(=C/C=C2\CCC[C@]3(C)[C@@H]([C@H](C)Cn4ccnc4)CC[C@@H]23)C[C@H]1O
Ki [1]: 21 nM

Nc1nc(F)nc2c1ncn2[C@@H]1O[C@H](CO)[C@@H](O)[C@@H]1O [FLUDARABINE]
CC50 [2]: 1100 nM

C=C1/C(=C\C=C2/CCC[C@]3(C)[C@@H]([C@H](C)CCS(=N)(=O)c4ccccc4)CC[C@@H]23)C[C@@H](O)C[C@@H]1O (some centres not stated)
IC50 [1]: 6.5 nM

O=C(NCC(c1ccccc1)n1ccnc1)c1ccc(/C=C/c2ccc(F)cc2)cc1 (configuration not stated)
IC50 [1]: 260 nM
Ki [1]: 19 nM
CC50 [2]: 15 nM

O=C(NCC(c1ccccc1)n1ccnc1)c1ccc(/C=C/c2ccccc2)cc1 (configuration not stated)
IC50 [1]: 400 nM
Ki [1]: 28 nM
CC50 [2]: 27 nM

COc1cc(/C=C/c2ccc(CCC(OS(C)(=O)=O)C(C)(C)C)cc2)cc(OC)c1 (configuration not stated)
IC50 [1]: 5400 nM
Ki [1]: 380 nM

C=C1[C@H](O)CC(=C/C=C2\CCC[C@]3(C)[C@@H]([C@H](C)CCCNC4CC4)CC[C@@H]23)C[C@H]1O
Ki [1]: 42 nM

CC(C)(C)C(=O)/C(=C/c1ccc(/C=C/c2ccccc2)cc1)n1ccnc1
IC50 [1]: 180 nM
Ki [1]: 13 nM

CC(C)(C)C(CCc1ccc(/C=C/c2ccccc2)cc1)OS(C)(=O)=O (configuration not stated)
IC50 [1]: 5600 nM
Ki [1]: 400 nM

CC(C)(C)C(=O)C(Cc1ccc(CCc2ccccc2)cc1)n1ccnc1 (configuration not stated)
IC50 [1]: 600 nM
Ki [1]: 42 nM

Clc1cccc(C(c2ccc3[nH]cnc3c2)n2ccnc2)c1 (configuration not stated) [LIAROZOLE]
IC50 [1]: 2.3 nM

O=C(NCC(c1ccccc1)n1ccnc1)c1ccc(CCc2ccc(F)cc2)cc1 (configuration not stated)
IC50 [1]: 510 nM
Ki [1]: 36 nM

COc1cc(/C=C/c2ccc(CCC(OS(=O)(=O)c3ccc(C)cc3)C(C)(C)C)cc2)cc(OC)c1 (configuration not stated)
IC50 [1]: 2900 nM
Ki [1]: 210 nM

COc1cc(/C=C/c2ccc(CCC(OC(=O)n3ccnc3)C(C)(C)C)cc2)cc(OC)c1 (configuration not stated)
IC50 [1]: 160 nM
Ki [1]: 11 nM

C=C1/C(=C\C=C2/CCC[C@]3(C)[C@@H]([C@H](C)CCCC(C)(C)O)CC[C@@H]23)C[C@@H](O)C[C@@H]1O [CALCITRIOL]
LD50 [5]: 2.86 ×10⁻⁷ M
CC50 at 48 h [6]: 6510 nM

COc1cc(/C=C/c2ccc(C(=O)NCC(c3ccccc3)n3ccnc3)cc2)cc(OC)c1 (configuration not stated)
IC50 [1]: 110 nM
Ki [1]: 7.8 nM
CC50 [2]: 13 nM
inhibition (INH) [7]: Dose-dependent effect
inhibition (INH) [3]: Active
inhibition (INH) [4]: Active

COc1ccc(/C=C/c2ccc(C(=O)NCC(c3ccccc3)n3ccnc3)cc2)cc1 (configuration not stated)
IC50 [1]: 340 nM
Ki [1]: 24 nM
CC50 [2]: 3200 nM
